Test [1] is described as follows: Ratio of PNS to the PN (Partition coefficient ratio between thio analogue to its oxo analogue). In short, it runs like this: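 Partitioning was between equal volumes of 1-octanol and 100 mM sodium phosphate pH 7.0. Phases were separated by centrifugation and each phase was quantified by UV absorbance at a wavelength chosen from spectra. The ratio is the thio analogue's partition coefficient over that of its oxo parent.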

The test system of test [2] is MT2. Nature of the test: Concentration of the drug resulting in 50% reduction of the viral cytopathic effect against HIV-1 replication in MT-2 cells. Format: functional, cell-based. To be noted: Homo sapiens. The essentials: (§1)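 NCI cytoprotection screen: HIV added at low amounts to T4 lymphoid cells (MT-2 or CEM), allowing at least two complete replication cycles to produce cell killing. […] An AZT-treated positive control was run alongside under identical conditions.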
In general terms: Cytopathic effects are the visible damage that an infection or toxin causes in cultured cells.

For test [3], the system named is CCRF-CEM. Nature of the test: Concentration of the drug resulting in 50% growth inhibition of normal, uninfected cells against HIV-1 replication in CEM cells. To be noted: Homo sapiens. Type of test: functional, cell-based. The essentials: as §1
The subject of test [4] is MT2. Briefly: Concentration of the drug resulting in 50% growth inhibition of normal, uninfected cells against HIV-1 replication in MT-2 cells. Type of test: functional, cell-based. To be noted: Homo sapiens. The essentials:
as §1

In test [5] the test system is CCRF-CEM. Nature of the test: Concentration of the drug resulting in 50% reduction of the viral cytopathic effect against HIV-1 replication in CEM cells. The following applies: Homo sapiens. Type of test: functional, cell-based. In short, it runs like this:
as §1

In a further test the target is Deoxycytidine kinase (Homo sapiens, UniProt P27707). Nature of the test: Inhibitory affect against rabbit deoxycytidine kinase and represented as molt/4F kinase. More on the design: species or system Oryctolagus cuniculus. To be noted: target entry is the homologue from another species.
Sequence of Deoxycytidine kinase (P27707 whole entry): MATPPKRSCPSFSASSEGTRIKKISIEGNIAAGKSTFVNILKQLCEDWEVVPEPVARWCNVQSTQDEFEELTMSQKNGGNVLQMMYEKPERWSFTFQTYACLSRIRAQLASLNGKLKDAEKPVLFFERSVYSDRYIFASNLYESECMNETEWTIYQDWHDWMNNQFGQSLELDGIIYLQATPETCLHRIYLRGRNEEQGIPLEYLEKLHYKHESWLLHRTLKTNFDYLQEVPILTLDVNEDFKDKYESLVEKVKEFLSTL

Regarding `Cc1cn([C@H]2C[C@H](N=[N+]=[N-])[C@@H](CO)O2)c(=O)[nH]c1=S`, the P ratio in test [1] was 6.99.

Broadly, the EC50 is the midpoint of the concentration-response curve. Read a low EC50 as greater potency. For orientation: IC50 means the concentration that inhibits the measured activity by half. The low end stands for inhibition by little substance, the high end for a need for much substance. Take `Cc1cn([C@H]2CC[C@@H](CO)O2)c(=O)[nH]c1=S`: the results for the EC50 in the test on MT2 [2] and with CCRF-CEM [5] were 39 µM and 31 µM, respectively. The P ratio in test [1] came out at 6.41. Moreover, the half-maximal inhibitory concentration (IC50) with CCRF-CEM [3] came to 93 µM; in the test on MT2 [4], 90 µM.

Consider `Cc1cn([C@H]2C[C@H](N=[N+]=[N-])[C@@H](CO)O2)c(=O)[nH]c1=O` [ZIDOVUDINE], for which the concentration for a half-maximal effect (EC50) in the test with MT2 [2] was found to be 0.18 µM; in the test with CCRF-CEM [5], 0.00032 µM. The IC50 with CCRF-CEM [3] is more than 100 µM; with MT2 [4], more than 970 µM.

Usually Ki stands for a dissociation constant, usually derived from enzyme kinetics or from competition with a known ligand. `Nc1ccn([C@H]2C=C[C@@H](CO)O2)c(=O)n1`: the affinity at Deoxycytidine kinase, expressed as Ki, was 4600 µM.

Take `Cc1cn([C@H]2C=C[C@@H](CO)O2)c(=O)[nH]c1=S`: the concentration giving a half-maximal response (EC50) in the test with MT2 [2] came to 27 µM; in the test on CCRF-CEM [5] it was 39 µM. Also, in test [1], the P ratio came out at 5.39. In addition, the half-maximal inhibitory concentration (IC50) with CCRF-CEM [3] was more than 430 µM; in the test on MT2 [4], more than 80 µM.

With `O=c1[nH]c(=S)ccn1[C@H]1CC[C@@H](CO)O1`, the P ratio in test [1] turned out to be 1.56.

For the compound `O=c1[nH]c(=S)ccn1[C@H]1C=C[C@@H](CO)O1`, the P ratio in test [1] was found to be 1.23.

Turning to `Cc1cn([C@H]2C=C[C@@H](CO)O2)c(=O)[nH]c1=O` [STAVUDINE], the 50% effective concentration (EC50) with MT2 [2] is 2 µM; in the test with CCRF-CEM [5] it was 0.8 µM. The IC50 with CCRF-CEM [3] was found to be 235 µM; in the test with MT2 [4] it was 71 µM.
